Reference: ChEMBL document CHEMBL5380787, “Optimized M24B Aminopeptidase Inhibitors for CARD8 Inflammasome Activation” (J Med Chem, 2023)
Active and inactive are the calls of the source. The rule behind the calls is not given here.

Columns and labels:
[1] = test system: MV4-11; assay: Cytotoxicity against human MV4-11 cells assessed as reduction in cell viability at 1 uM incubated for 24 hrs by celltiter-glo assay relative to control; type: functional
Outline: (§1)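 Single-dose viability screen. MV4;11 or OCI-AML2 cells at 2000 cells/well were exposed to 1 μM compound for 24 h. Viability was read by CellTiter-Glo luminescence and expressed as percent inhibition. Values are means of three biological replicates.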

[2] = test system: MV4-11; assay: Induction of pyroptosis in human MV4-11 cells assessed as LDH release at 20 uM incubated for 24 hrs; type: functional, cell-based
Outline: (§2)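 Cells (MV4;11, OCI-AML2 or THP-1; WT or the knockout named) plated at 5 × 10^5 cells/well and exposed to 20 μM compound for 24 h. LDH in the supernatant was measured relative to a Triton X-100 lysis control. For immunoblots, cells were washed in PBS, sonicated, protein-normalized, run on SDS-PAGE and probed for GSDMD cleavage. n = 3.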

[3] = test system: THP-1; assay: Induction of pyroptosis in DPP8/9 knockout human THP-1 cells assessed as GSDMD clevage at 20 uM incubated for 24 hrs by immunoblot analysis; type: functional, cell-based; outline: as §2
[4] = test system: MV4-11; assay: Induction of pyroptosis in CARD8 knockout human MV4-11 cells assessed as GSDMD cleavage at 20 uM incubated for 24 hrs by immunoblot analysis; type: functional, cell-based; outline: as §2
[5] = test system: THP-1; assay: Induction of pyroptosis in CARD8 knockout human THP-1 cells assessed as LDH release at 20 uM incubated for 24 hrs; type: functional, cell-based; outline: as §2
[6] = test system: THP-1; assay: Induction of pyroptosis in PEPD/XPNPEP1 knockout human THP-1 cells assessed as LDH release at 20 uM incubated for 24 hrs; type: functional, cell-based; outline: as §2
[7] = test system: OCI-AML2; assay: Induction of pyroptosis in CARD8 knockout human OCI-AML2 cells assessed as GSDMD cleavage at 20 uM incubated for 24 hrs by immunoblot analysis; type: functional, cell-based; outline: as §2
[8] = test system: OCI-AML2; assay: Cytotoxicity against human OCI-AML2 cells assessed as reduction in cell viability at 1 uM incubated for 24 hrs by celltiter-glo assay relative to control; type: functional; outline: as §1
[9] = test system: BMDM; assay: Induction of pyroptosis in C57BL/6J mouse BMDM cells expressing NLRP1A and NLRP1B allele 2 assessed as LDH release at 20 uM incubated for 24 hrs; type: functional, cell-based
Outline: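 Bone marrow cells from femurs and tibias of 7–12-week-old C57BL/6J mice were RBC-lysed and differentiated for 6 days at 37 °C in DMEM with 10% FBS and 15–20% L-cell medium, then replated. Cells were exposed to 20 μM compound for 24 h. Read-outs were LDH release against a lysis control and GSDMD immunoblot.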

[10] = test system: THP-1; assay: Induction of pyroptosis in CARD8 knockout human THP-1 cells harboring dox-inducible […] E274R mutant assessed as GSDMD cleavage at 20 uM pretreated with doxycycline for 16 hrs followed by compound addition and measured after 6 hrs by immunoblot analysis; type: functional, cell-based
Outline: (§3)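 CARD8−/− THP-1 cells carrying a doxycycline-inducible CARD8 E274R mutant were exposed or not to DOX at 100 ng/mL for 16 h. Compound was then added at 20 μM for 6 h, followed by LDH release and immunoblot analysis.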

[11] = test system: THP-1; assay: Induction of pyroptosis in CARD8 knockout human THP-1 cells harboring dox-inducible […] E274R mutant assessed as cell death by measuring LDH release at 20 uM pretreated with doxycycline for 16 hrs followed by compound addition and measured after 6 hrs; type: functional, cell-based; outline: as §3
[12] = test system: RAW264.7; assay: Induction of pyroptosis in mouse RAW264.7 cells expressing NLRP1B allele 1 assessed as GSDMD clevage at 20 uM incubated for 24 hrs by immunoblot analysis; type: functional, cell-based
Outline: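 RAW264.7 cells, grown in DMEM with 10% FBS, plated at 5 × 10^5 cells/well and exposed to 20 μM compound for 24 h. Supernatant LDH was measured relative to a Triton X-100 lysis control; lysates were immunoblotted for GSDMD cleavage. n = 3.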

[13] = test system: MV4-11; assay: Induction of cell death in CARD8 knockout human MV4-11 cells assessed as increase in PI uptake at 6.25 uM incubated for 6 hrs by PI staining based fluorescence analysis; type: functional
Outline: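 PI flux assay. 2 × 10^4 MV4;11 (WT, CARD8−/− or CASP1−/−) or OCI-AML2 cells in RPMI were given compound at 6.25 μM plus PI at 10 μM final. Fluorescence (Ex/Em 535/617 nm) was read every 5 min at 37 °C for 6 h, baseline-corrected to DMSO and normalized to the maximum response. n = 3.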

[14] = test system: OCI-AML2; assay: Induction of pyroptosis in human OCI-AML2 cells assessed as LDH release at 20 uM incubated for 24 hrs; type: functional, cell-based; outline: as §2
[15] = test system: THP-1; assay: Induction of pyroptosis in XPNPEP1 knockout human THP-1 cells assessed as GSDMD clevage at 20 uM incubated for 24 hrs by immunoblot analysis; type: functional, cell-based; outline: as §2
[16] = test system: THP-1; assay: Induction of pyroptosis in XPNPEP1 knockout human THP-1 cells assessed as LDH release at 20 uM incubated for 24 hrs; type: functional, cell-based; outline: as §2
[17] = test system: MV4-11; assay: Induction of pyroptosis in CARD8 knockout human MV4-11 cells assessed as LDH release at 20 uM incubated for 24 hrs; type: functional, cell-based; outline: as §2
[18] = molecular target: T1, Xaa-Pro dipeptidase (Homo sapiens) (UniProt P12955); assay: Inhibition of recombinant human PEPD using Ala-Pro as substrate assessed as alanine release by measuring increase in fluorescense signal at 1 uM by fluorescence based analysis relative to control
T1 sequence (whole entry): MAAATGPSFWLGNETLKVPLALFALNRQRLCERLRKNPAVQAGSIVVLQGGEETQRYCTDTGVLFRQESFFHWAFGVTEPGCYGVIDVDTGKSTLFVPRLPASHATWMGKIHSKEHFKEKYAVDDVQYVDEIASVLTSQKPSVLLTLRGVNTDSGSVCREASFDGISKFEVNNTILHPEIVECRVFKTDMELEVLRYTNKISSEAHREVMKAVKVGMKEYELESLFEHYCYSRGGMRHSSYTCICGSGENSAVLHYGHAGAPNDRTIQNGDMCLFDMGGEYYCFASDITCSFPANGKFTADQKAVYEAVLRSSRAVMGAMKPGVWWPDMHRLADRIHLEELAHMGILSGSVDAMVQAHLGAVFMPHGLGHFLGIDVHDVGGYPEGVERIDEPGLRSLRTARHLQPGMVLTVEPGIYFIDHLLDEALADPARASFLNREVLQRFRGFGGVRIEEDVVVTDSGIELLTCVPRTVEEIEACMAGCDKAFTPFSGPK
Outline: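 Recombinant human PEPD at 50 nM was incubated with Ala-Pro at 40 μM final and compound. Released alanine was detected by coupled alanine transaminase/pyruvate oxidase conversion to H2O2 and resorufin fluorescence (Ex/Em 535/587 nm) at 25 °C.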

[19] = test system: THP-1; assay: Induction of pyroptosis in CARD8 knockout human THP-1 cells assessed as GSDMD cleavage at 20 uM incubated for 24 hrs by immunoblot analysis; type: functional, cell-based; outline: as §2
[20] = test system: OCI-AML2; assay: Induction of cell death in CARD8 knockout human OCI-AML2 cells assessed as reduction in cell viability incubated for 24 hrs by celltiter-glo assay; type: functional, cell-based
Outline: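 OCI-AML2 cells, WT or CARD8−/−, were grown in RPMI 1640 with 10% FBS and plated at 2000 cells/well. Compound was added over a range of concentrations for 24 h, and viability was then read by CellTiter-Glo luminescence. Means ± SEM, n = 3.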

| inhibition [18] [%] | SMILES | Activity [1] [%] | Activity [2] | Activity [3] | Activity [4] | Activity [5] | Activity [6] | Activity [7] | Activity [8] [%] | Activity [9] | Activity [10] | Activity [11] | Activity [12] | Activity [13] | Activity [14] | Activity [15] | Activity [16] | Activity [17] | Activity [19] | Activity [20] |
| --- | --- | --- | --- | --- | --- | --- | --- | --- | --- | --- | --- | --- | --- | --- | --- | --- | --- | --- | --- | --- |
| 60 | COC(=O)[C@H](CC(C)C)NC(=O)[C@@H]1CCCN1C(=O)[C@@H](O)[C@H](N)CC(C)C | 45 | Active | inactive | inactive | inactive | inactive | inactive | 37 | inactive | inactive | inactive | inactive | inactive | Active | Active | Active | inactive | inactive | inactive |
| 48 | COC(=O)[C@@H]1CCCN1C(=O)[C@@H](O)[C@H](N)CC(C)C | 72 | Active | inactive | inactive | inactive | inactive | inactive | 42 | inactive | inactive | inactive | inactive | inactive | Active | Active | Active | inactive | inactive | inactive |
